According to ChEMBL document CHEMBL3425420 (J Med Chem, 2015):

Key:
Bcl-2-like protein 1 = Bcl-2-like protein 1 (Homo sapiens, UniProt Q07817); experiment: Displacement of FITC-Bak-BH3 peptide from Bcl-xL (unknown origin) incubated for 1.5 hrs by FPA competition assay
Method in brief: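 Compounds were added as a 10-point, 3-fold serial dilution and incubated 1.5 h at room temperature. IC50 came from a four-parameter fit of the anisotropy change, was converted to Ki, and duplicate values were averaged.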

[1] = biological target: T1, Induced myeloid leukemia cell differentiation protein Mcl-1 (Homo sapiens, UniProt Q07820); experiment: Displacement of FITC-Bak-BH3 peptide from Mcl-1 (unknown origin) incubated for 1.5 hrs by FPA competition assay
[2] = biological target: T1, Induced myeloid leukemia cell differentiation protein Mcl-1; experiment: Binding affinity to GST-tagged Mcl-1 (unknown origin) incubated for 60 mins by TR-FRET-binding affinity assay
[3] = biological target: Apoptosis regulator Bcl-2 (Homo sapiens, UniProt P10415); experiment: Displacement of FITC-Bak-BH3 peptide from Bcl-2 (unknown origin) incubated for 1.5 hrs by FPA competition assay
Method in brief: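 Compounds were added as a 10-point, 3-fold serial dilution and incubated 1.5 h at room temperature. The anisotropy change was fitted to a four-parameter variable-slope curve for IC50, converted to Ki, and duplicates were averaged.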

T1 sequence (Q07820 whole entry): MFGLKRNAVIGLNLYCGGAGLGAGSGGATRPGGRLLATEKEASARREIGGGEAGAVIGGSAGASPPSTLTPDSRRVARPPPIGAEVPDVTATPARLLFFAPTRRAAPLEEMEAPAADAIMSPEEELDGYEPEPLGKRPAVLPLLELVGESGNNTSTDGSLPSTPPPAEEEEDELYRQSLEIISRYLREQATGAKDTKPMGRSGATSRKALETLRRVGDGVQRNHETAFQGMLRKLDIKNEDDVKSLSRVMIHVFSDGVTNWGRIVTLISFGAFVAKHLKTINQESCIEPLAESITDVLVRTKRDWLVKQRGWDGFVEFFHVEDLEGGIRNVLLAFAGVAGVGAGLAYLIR
Sequence of Apoptosis regulator Bcl-2 (P10415 whole entry): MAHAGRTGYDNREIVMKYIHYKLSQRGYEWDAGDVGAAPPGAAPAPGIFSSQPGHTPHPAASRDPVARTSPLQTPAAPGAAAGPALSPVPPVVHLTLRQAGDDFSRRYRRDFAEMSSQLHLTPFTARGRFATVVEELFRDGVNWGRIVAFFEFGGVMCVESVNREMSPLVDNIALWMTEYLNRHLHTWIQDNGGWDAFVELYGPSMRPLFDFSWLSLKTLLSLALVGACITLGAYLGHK
Sequence of Bcl-2-like protein 1 (Q07817 whole entry): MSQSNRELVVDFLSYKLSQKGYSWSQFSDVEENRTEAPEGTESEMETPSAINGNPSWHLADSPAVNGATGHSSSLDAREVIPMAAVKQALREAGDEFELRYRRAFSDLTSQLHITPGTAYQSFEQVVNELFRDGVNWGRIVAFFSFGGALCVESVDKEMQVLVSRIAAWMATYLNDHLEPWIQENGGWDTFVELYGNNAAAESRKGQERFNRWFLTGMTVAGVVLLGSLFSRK

SMILES | Ki (Bcl-2-like protein 1) | Ki [1] | Ki [2] | Ki [3]
O=C(O)c1c(CCCOc2cccc3ccccc23)c2cccc3c2n1CCS3(=O)=O | > 20 µM | 0.088 µM | – | –
Cc1cc(OCCCc2c(C(=O)O)n3c4c(cccc24)CCC3)cc(C)c1Cl | – | 0.11 µM | – | –
Cc1c(C(=O)O)n2c3c(cccc13)CCC2 | – | 90 µM | – | –
O=C(O)c1c(CCOc2cccc3ccccc23)c2cccc3c2n1CCS3 | – | 3 µM | – | –
Cc1cc(OCCCc2c(C(=O)O)n3c4c(cccc24)OCC3)cc(C)c1Cl | – | 0.065 µM | – | –
CC1Cn2c(C(=O)O)cc3cccc(c32)S1 (centres undefined) | – | 35 µM | – | –
COCCCc1c(C(=O)O)n(CCN2CCOCC2)c2c(-c3c(C)nn(C)c3COc3ccc(N4CCN(S(=O)(=O)N(C)C)CC4)cc3)cccc12 | – | – | 0.000454 µM | –
O=C(O)c1c(CCOc2cccc3ccccc23)c2cccc3c2n1CCC3 | > 20 µM | 4 µM | – | –
Cc1c(C(=O)O)n2c3c(cccc13)SCC2 | – | 18 µM | – | –
O=C(O)c1c(CCCOc2ccc(Cl)c3ccccc23)c2cccc3c2n1CCS3 | 4.7 µM | – | – | 1.1 µM
O=C(O)c1cc2ccccc2[nH]1 [INDOLE-2-CARBOXYLIC ACID] | – | > 1000 µM | – | –
Cc1cc(OCCCc2c(C(=O)O)n3c4c(c(Cl)ccc24)CCC3)cc(C)c1Cl | 5.2 µM | 0.003 µM | – | –
Cc1cc(OCCCc2c(C(=O)O)n3c4c(cccc24)SCCC3)cc(C)c1Cl | > 20 µM | – | – | –
O=C(O)c1c(CCCOc2cccc3ccccc23)c2cccc3c2n1CCCS3(=O)=O | > 20 µM | 0.061 µM | – | 11.7 µM
Cc1cc(OCCCc2c(C(=O)O)n3c4c(cccc24)SCC3)cc(C)c1Cl | > 20 µM | – | – | 2.3 µM
O=C(O)c1c(CCOc2cccc3ccccc23)c2cccc3c2n1CCO3 | 12.7 µM | 1.6 µM | – | –
Cc1cc(OCCCc2c(C(=O)O)n3c4c(c(Cl)ccc24)OCC3)cc(C)c1Cl | > 20 µM | – | – | –
O=C(O)c1cc2cccc3c2n1CCC3 | – | 131 µM | – | –
O=C(O)c1c(CCCOc2cccc3ccccc23)c2cccc3c2n1CCC3 | > 20 µM | 0.31 µM | – | –
O=C(O)c1c(CCCOc2cccc3ccccc23)c2cccc3c2n1CCS3 | > 20 µM | 0.12 µM | – | 3.1 µM
O=C(O)c1c(CCCOc2cccc3ccccc23)c2cccc3c2n1CCC[S+]3[O-] (centres undefined) | > 20 µM | 0.074 µM | – | 16 µM
Cc1c(C(=O)O)n2c3c(cccc13)OCC2 | – | 18 µM | – | –
O=C(O)c1c(CCCOc2cccc3ccccc23)c2cccc3c2n1CCO3 | 1.9 µM | 0.11 µM | – | –
Cc1cc(OCCCc2c(C(=O)O)n3c4c(cccc24)SCC3)ccc1Cl | > 20 µM | 0.21 µM | – | 6.3 µM
O=C(O)c1c(CCCOc2cccc3c2CCCC3)c2cccc3c2n1CCS3 | 3 µM | 0.15 µM | – | –
O=C(O)c1c(CCCOc2cccc3ccccc23)c2cccc3c2n1CCCS3 | 7.4 µM | 0.17 µM | – | 9.9 µM
O=C(O)c1cc2cccc3c2n1CCS3 | – | 51 µM | – | –
O=C(O)c1c(CCCOc2ccc3c(c2)CCCC3)c2cccc3c2n1CCS3 | > 20 µM | 0.41 µM | – | 4.4 µM
